The text below walks through data of ChEMBL document CHEMBL1131156, “Studies on selectin blockers. 7. Structure-activity relationships of sialyl Lewis X mimetics based on modified Ser-Glu dipeptides” (J Med Chem, 1998).

pIC50: −log10 of the molar value. A value given as a limit tells only on which side of the number the result lay.

One assay has as its target T1, E-selectin (Homo sapiens, UniProt P16581).
T1 sequence (P16581 whole entry): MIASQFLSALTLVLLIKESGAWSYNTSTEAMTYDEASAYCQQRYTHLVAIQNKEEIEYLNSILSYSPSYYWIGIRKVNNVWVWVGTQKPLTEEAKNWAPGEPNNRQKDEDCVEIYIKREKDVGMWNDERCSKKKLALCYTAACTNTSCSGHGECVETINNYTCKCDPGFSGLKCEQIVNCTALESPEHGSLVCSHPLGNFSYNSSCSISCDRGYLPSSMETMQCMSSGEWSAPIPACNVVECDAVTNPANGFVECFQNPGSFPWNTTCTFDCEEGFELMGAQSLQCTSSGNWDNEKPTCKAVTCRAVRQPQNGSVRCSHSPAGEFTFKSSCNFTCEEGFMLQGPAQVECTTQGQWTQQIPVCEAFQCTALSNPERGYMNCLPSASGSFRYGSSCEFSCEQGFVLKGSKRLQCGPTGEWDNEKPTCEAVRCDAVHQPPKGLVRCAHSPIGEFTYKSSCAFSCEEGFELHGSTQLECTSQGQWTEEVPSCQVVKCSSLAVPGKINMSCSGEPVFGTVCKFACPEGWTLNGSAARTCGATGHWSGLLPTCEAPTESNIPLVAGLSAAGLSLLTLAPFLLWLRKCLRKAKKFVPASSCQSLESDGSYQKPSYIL
Kind of assay: Displacement of sialyl Lewis X (sLex) from selectin E.

The target in the next assay is T2, L-selectin (Homo sapiens, UniProt P14151).
T2 sequence (P14151 whole entry): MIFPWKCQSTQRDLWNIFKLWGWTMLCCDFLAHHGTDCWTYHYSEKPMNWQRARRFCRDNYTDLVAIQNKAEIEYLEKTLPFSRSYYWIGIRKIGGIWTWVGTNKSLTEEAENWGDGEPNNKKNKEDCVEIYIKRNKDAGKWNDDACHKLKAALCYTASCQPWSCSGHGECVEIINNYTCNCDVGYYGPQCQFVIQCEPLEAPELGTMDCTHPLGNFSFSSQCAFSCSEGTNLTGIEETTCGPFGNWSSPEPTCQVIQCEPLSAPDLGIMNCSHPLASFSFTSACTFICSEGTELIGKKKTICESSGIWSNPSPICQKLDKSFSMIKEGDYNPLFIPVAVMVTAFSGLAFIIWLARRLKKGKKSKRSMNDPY
Kind of assay: Inhibition of Selectin L binding. The method, boiled down:
(§1)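 Wells coated with sLeX pentasaccharide ceramide analogue (100 pmol/well, dried from 1:1 methanol/water), blocked with 5% BSA-1 mM CaCl2/50 mM imidazole (pH 7.2) 1 h RT. Selectin-Ig fusion was precomplexed 30 min RT with biotinylated goat F(ab')2 anti-human IgG/streptavidin-alkaline phosphatase. Compounds (DMSO stock 10 mM; […]) were incubated with complex 30 min RT, then in wells 45 min at 37 °C. Detection used p-nitrophenyl phosphate in diethanolamine, pH 9.8.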

In assay [1] the target is T3, P-selectin (Homo sapiens, UniProt P16109).
T3 sequence (P16109 whole entry): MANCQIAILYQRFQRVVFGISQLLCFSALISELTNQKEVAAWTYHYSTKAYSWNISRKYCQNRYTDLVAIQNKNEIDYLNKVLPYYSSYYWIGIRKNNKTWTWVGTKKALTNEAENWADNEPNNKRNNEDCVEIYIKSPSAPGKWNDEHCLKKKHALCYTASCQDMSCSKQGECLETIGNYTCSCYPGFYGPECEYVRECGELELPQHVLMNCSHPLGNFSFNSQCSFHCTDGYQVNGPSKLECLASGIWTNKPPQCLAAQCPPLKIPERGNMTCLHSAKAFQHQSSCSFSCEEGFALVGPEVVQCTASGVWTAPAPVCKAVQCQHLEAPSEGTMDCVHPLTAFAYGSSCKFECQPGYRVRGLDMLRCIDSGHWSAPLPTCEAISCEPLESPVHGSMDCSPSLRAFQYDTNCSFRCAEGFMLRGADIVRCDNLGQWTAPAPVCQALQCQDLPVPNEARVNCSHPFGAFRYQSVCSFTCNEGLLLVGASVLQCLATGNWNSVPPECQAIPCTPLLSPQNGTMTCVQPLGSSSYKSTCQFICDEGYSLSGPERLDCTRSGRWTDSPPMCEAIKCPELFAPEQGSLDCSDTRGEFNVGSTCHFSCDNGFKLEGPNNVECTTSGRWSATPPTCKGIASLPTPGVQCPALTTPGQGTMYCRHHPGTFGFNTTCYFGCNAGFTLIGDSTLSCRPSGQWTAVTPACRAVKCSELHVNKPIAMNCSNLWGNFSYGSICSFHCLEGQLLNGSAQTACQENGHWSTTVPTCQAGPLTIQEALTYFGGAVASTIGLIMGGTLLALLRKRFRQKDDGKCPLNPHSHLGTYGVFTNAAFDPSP
As to the kind of experiment: Inhibition of Selectin P binding. The method, boiled down: as §1

For assay [2], the target named is T3, P-selectin. Kind of assay: The compound was tested for the concentration to inhibit 50% of Selectin P by blocking its activity; range is 250-500.

In the case of `CCCCCCCCCCCCCCC(CCCCCCCCCCCCCC)C(=O)N[C@H](COC1OC(C)C(O)C(O)C1O)C(=O)NC(CC(=O)O)C(=O)NC` (stereo partly specified), the negative-log IC50 (pIC50) on E-selectin was less than 3.30; at L-selectin, 5.42; at P-selectin [1], 5.44.

As for `CCCCCCCCCCCCCCCC(=O)N[C@H](COC1OC(C)C(O)C(O)C1O)C(=O)NC(CCC(=O)O)C(=O)NC` (stereo partly specified), the values for the pIC50 at E-selectin, at P-selectin [2] and at L-selectin were less than 3.30, 3.60 and 3.70, respectively.

As for `CCCCCCCCCCCCCCC(CCCCCCCCCCCCCC)C(=O)N[C@H](CO[C@H]1O[C@H](CO)[C@@H](O)[C@@H](O)[C@@H]1O)C(=O)N[C@@H](CCC(=O)O)C(=O)NC`, the pIC50 on E-selectin is 5.46; at L-selectin, 5.40; on P-selectin [1] it was 6.35.

On to `CCCCCCCCCCCC(CCCCCCCCCCC)C(=O)N[C@H](COC1OC(C)C(O)C(O)C1O)C(=O)NC(CCC(=O)O)C(=O)NC` (stereo partly specified), for which the values for the pIC50 at E-selectin, at L-selectin and at P-selectin [1] were 3.80, 4.92 and 4.82, respectively.

On to `CCCCCCCCCCCCCCC(CCCCCCCCCCCCCC)C(=O)N[C@@H](CO[C@H]1O[C@@H](C)[C@@H](O)[C@H](O)[C@@H]1O)C(=O)N[C@@H](CCC(=O)O)C(=O)NC`, for which the pIC50 was less than 3.00 on E-selectin, 5.74 on L-selectin and 6.22 at P-selectin [1].

In the case of `CCCCCCCCCCCCCCC(CCCCCCCCCCCCCC)C(=O)N[C@H](CO[C@H]1O[C@@H](C)[C@@H](O)[C@H](O)[C@@H]1O)C(=O)N[C@@H](CCC(=O)O)C(=O)NC`, the pIC50 at E-selectin was less than 4.00; on L-selectin, 5.80; on P-selectin [1], 6.52.

As for `CCCCCCCCCCCCCCC(CCCCCCCCCCCCCC)C(=O)N[C@H](CO[C@H]1O[C@@H](C)[C@@H](O)[C@H](O)[C@@H]1O)C(=O)N[C@H](CCC(=O)O)C(=O)NC`, the pIC50 is less than 3.00 at E-selectin, 6.15 at L-selectin and 6.52 at P-selectin [1].

Turning to `CCCCCCCCCCCCCCC(CCCCCCCCCCCCCC)C(=O)N[C@@H](CO[C@H]1O[C@@H](C)[C@@H](O)[C@H](O)[C@@H]1O)C(=O)N[C@H](CCC(=O)O)C(=O)NC`, the pIC50 was less than 4.00 on E-selectin, 6.10 at L-selectin and 6.52 at P-selectin [1].

On to `CCCCCCCCCCCCCCC(CCCCCCCCCCCCCC)C(=O)N[C@H](COC1OC(C)C(O)C(O)C1O)C(=O)N[C@@H](CCC(=O)OC)C(=O)NC` (stereo partly specified), for which the pIC50 is less than 3.30 at E-selectin, less than 3.30 at L-selectin and 4.43 at P-selectin [1].

As for `CCCCCCCCCCCCCCC(CCCCCCCCCCCCCC)C(=O)N[C@H](COC1OC(C)C(O)C(O)C1O)C(=O)NC(CCC(=O)O)C(=O)OC` (stereo partly specified), the pIC50 on E-selectin was less than 3.30; at L-selectin it was 5.62; on P-selectin [1] it was 5.80.

For `CCCCCCCCCCCCCCC(CCCCCCCCCCCCCC)C(=O)N[C@@H](CO[C@H]1O[C@H](CO)[C@@H](O)[C@@H](O)[C@@H]1O)C(=O)N[C@H](CCC(=O)O)C(=O)NC` (stereo in doubt; 5b), the negative logarithm of the IC50 (pIC50) is 4.80 at E-selectin, 5.51 on L-selectin and 6.38 at P-selectin [1].

Consider `CCCCCCCCCCCCCCC(CCCCCCCCCCCCCC)C(=O)N[C@@H](CO[C@H]1O[C@H](CO)[C@@H](O)[C@@H](O)[C@@H]1O)C(=O)N[C@H](CCC(=O)O)C(=O)NC` (stereo in doubt; 5c), for which the negative logarithm of the IC50 (pIC50) at E-selectin is less than 3.00; on L-selectin, 5.38; at P-selectin [1], 6.17.

In the case of `CCCCCCCCCCCCCCC(CCCCCCCCCCCCCC)C(=O)N[C@@H](CO[C@H]1O[C@H](CO)[C@@H](O)[C@@H](O)[C@@H]1O)C(=O)N[C@H](CCC(=O)O)C(=O)NC` (stereo in doubt; 5d), the values for the negative-log IC50 (pIC50) on E-selectin, on L-selectin and on P-selectin [1] were less than 3.00, 5.36 and 6.42, respectively.

Regarding `CC(=O)N[C@H]1[C@H]([C@H](O)[C@H](O)CO)O[C@@](O[C@H]2[C@@H](O)[C@@H](CO)O[C@@H](O[C@@H]([C@H](O[C@@H]3O[C@@H](C)[C@@H](O)[C@@H](O)[C@@H]3O)[C@H](C=O)NC(C)=O)[C@H](O)CO)[C@@H]2O)(C(=O)O)C[C@@H]1O` [SIALYL LEWIS X], the pIC50 at L-selectin and on P-selectin [1] was less than 3.00 each time.
